Source: PubChem
Sampled rows, rich in hits. Any-hit rate of the full collection: about 2%.
DNA FID counter-1 – compounds displacing fluorescent DNA intercalator, primary screen, artefact control for HCV NS3 helicase inhibitor project, biochemical, FID fluorescence | DNA fluorescent intercalator displacement | inhibition, % at 7.9 µM | 0.17% of 290,000 active; in the data active = inhibition above about 37%;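 also: 0% = vehicle and 100% = reference compound; higher means more ethidium bromide displaced from hairpin DNA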
eIF4H inh – human eIF4H binding inhibitors, primary screen, translation initiation inhibitor project, biochemical, uHTS, fluorescence polarization | eIF4H fluorescence polarization binding assay | inhibition, % at 35 µM | 0.94% of 290,000 active | AID 2012, 2009;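 also: calls also rest on retests at 20 µM and on dose response follow-up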
core dimer inh – inhibitors of HCV core protein dimerization, primary screen, biochemical, TR-FRET, high-throughput; inhibition, % at 5 µM; TR-FRET GST/Flag-core106 dimerization, 1536-well; 0.33% of 300,000 active; AID 1899, 2009;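 active = inhibition above the mean of all tested compounds plus 3 SD, set per screening campaign, cut at about 45% in these data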
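Assay system – GST-tagged and Flag-tagged HCV core protein residues 1-106 · Quantity – core106 proteins, GST 13.5 nM and Flag 17 nM · Benchmarks – unlabelled core106 and no-GST-core106 wells · Read-out basis – percent inhibition of core106 dimerization signal · Detection – time-resolved FRET, ex 340 nm, em 617 and 671 nm · Schedule – 4 h at 22.5 °C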
PABP polyA inh – PABP poly(A) RNA binding inhibitors, primary screen, biochemical, fluorescence polarization, uHTS; Polyadenylate-binding protein 1 (Homo sapiens), P11940; inhibition, % at 35 µM; 1% of 290,000 active; AID 2014, 2009;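 also: calls also rest on retests at 20 µM and on dose response follow-up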
Target sequence (P11940 whole entry, looked up): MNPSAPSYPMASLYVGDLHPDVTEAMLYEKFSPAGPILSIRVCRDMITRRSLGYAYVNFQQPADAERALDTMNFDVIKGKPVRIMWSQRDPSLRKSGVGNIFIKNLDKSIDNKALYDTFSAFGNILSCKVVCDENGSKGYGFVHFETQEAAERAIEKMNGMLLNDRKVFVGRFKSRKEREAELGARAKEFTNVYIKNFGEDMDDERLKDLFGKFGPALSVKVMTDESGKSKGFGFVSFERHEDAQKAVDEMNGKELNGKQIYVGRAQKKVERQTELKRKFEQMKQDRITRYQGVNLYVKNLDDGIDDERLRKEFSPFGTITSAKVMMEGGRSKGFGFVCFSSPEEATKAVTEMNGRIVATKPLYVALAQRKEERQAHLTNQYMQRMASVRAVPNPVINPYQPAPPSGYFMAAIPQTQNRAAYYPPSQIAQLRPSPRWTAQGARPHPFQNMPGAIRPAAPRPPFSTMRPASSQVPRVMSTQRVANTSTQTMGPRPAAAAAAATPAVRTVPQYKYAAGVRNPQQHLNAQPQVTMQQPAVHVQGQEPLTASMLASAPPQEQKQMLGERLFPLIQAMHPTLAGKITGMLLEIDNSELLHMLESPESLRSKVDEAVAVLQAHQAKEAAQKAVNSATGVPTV
HCV NS3 hel inh – inhibitors of HCV NS3 helicase, primary screen, biochemical, Cy5 molecular beacon fluorescence | Hepatitis C virus NS3 helicase | inhibition, % at 10.9 µM | 0.56% of 290,000 active | AID 1800, 2009 | NS3 helicase DNA unwinding;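 active = inhibition above the mean of all tested compounds plus 3 SD, set per campaign, cut at about 35% in these data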;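 also: 0% = DMSO wells and 100% = thioflavine S control wells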
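test system = hepatitis C virus NS3 helicase domain fragment enzyme | reagent = annealed dual-labelled DNA beacon duplex, ATP-started | times = 1 h at 25 °C | detection = Cy5 fluorescence, 0 and 60 min reads | read-out basis = percent inhibition from t60/t0 fluorescence ratio | control set = DMSO and thioflavine S | replication = one well per compound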
PABP1 MLLE inh – inhibitors of PABP1 MLLE–PAM2 peptide binding, primary screen, biochemical, fluorescence polarization, FITC-PAM2, GST-MLLE | 0.36% of 360,000 active | Polyadenylate-binding protein 1 (Homo sapiens), P11940 | inhibition, % at 20 µM; in the data active = inhibition above about 35%, passing the limit was not always enough;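 also: plate controls were DMSO wells with GST-MLLE for no effect and wells lacking GST-MLLE protein for full effect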
NS3 hel confirm – HCV NS3 helicase inhibitors, retest, confirmation, biochemical, Cy5 molecular beacon fluorescence, triplicate; NS3 helicase DNA unwinding; inhibition, % at 10.9 µM; shares compounds with HCV NS3 hel inh; 31% of 1,600 active;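 active = inhibition above the mean of all tested compounds plus 3 SD, cutoff set per campaign, cut at about 36% in these data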
DNA FID counter-2 – compounds displacing fluorescent DNA intercalator, artefact control for HCV NS3 helicase inhibitor project, biochemical, FID fluorescence, triplicate | inhibition, % at 7.9 µM | 4% of 1,600 active | AID 1945, 2009 | shares compounds with HCV NS3 hel inh | DNA fluorescent intercalator displacement; in the data active = inhibition above about 37%;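 also: 0% = vehicle and 100% = reference compound; higher means more displacement of ethidium bromide from the DNA hairpin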
DNA FID DR – compounds displacing fluorescent intercalator from DNA, dose response, counter-screen for HCV NS3 helicase inhibitor project, biochemical, fluorescence; shares compounds with HCV NS3 hel inh; fluorescent intercalator displacement from DNA; 120 tested, under 10 active; IC50, µM
* marks the source's active call; other numbers are inactive results; i = inactive; ? = inconclusive; · = not tested or not shown. Unless noted, no rule for the calls is given here.

SMILES	DNA FID counter-1	eIF4H inh	core dimer inh	PABP polyA inh	HCV NS3 hel inh	PABP1 MLLE inh	NS3 hel confirm	DNA FID counter-2	others
CNc1ccc(Br)cc(C(=O)/C=C/c2cccc(Cl)c2Cl)c1=O	-12.2	81.1	·	65.4*	36.5*	-120.1	68.5*	24.0	DNA FID DR=>79.4
Oc1ccc(N=Nc2ccccc2C(F)(F)F)c2cccnc12	-3.3	14.8	5.3	9.1	48.5*	24.6	-0.1	2.7
COc1cccc(-c2nc(-c3ccccc3)c(-c3ccccc3)[nH]2)c1OCC(=O)O	-49.5	-4.1	·	5.1	45.6*	2.1	64.4*	-11.6
c1ccc(CN2CCC3CC2c2c3cccc2N2CCOCC2)cc1 (stereo unspecified)	·	·	·	·	·	-10.9	·	·
O=Cc1cn[nH]c1-c1cccc([N+](=O)[O-])c1	8.8	-0.8	6.9	-8.8	4.4	-5.1	·	·
O=C(NC(Cc1ccccc1)C(=O)O)/C(=C\c1ccco1)NC(=O)c1ccc(Br)cc1 (stereo unspecified)	-25.1	31.8	2.5	21.5	23.2	7.2	·	·
Nc1c(C(=O)NCC2CCCO2)sc2nc3c(c(-c4ccco4)c12)CC/C3=C\c1ccco1 (stereo unspecified)	8.9	109.5*	·	1.9	50.6*	-34.1	88.4*	19.0	DNA FID DR=>79.4
O=C(O)/C(=C\c1cccc([N+](=O)[O-])c1)c1ccc(S(=O)(=O)N2CCCCC2)s1	-15.7	5.5	6.8	23.0	44.1*	-6.9	54.0*	-13.6
CC(/C=C1\SC(=S)N(NC(=O)c2ccncc2)C1=O)=C\c1ccccc1	-24.0	-6.5	1.6	18.4	78.1*	-5.7	34.3	2.3
COc1ccccc1N1CCN(/N=C/c2ccc(O)c(O)c2)CC1	-19.1	8.5	-4.1	7.3	37.1*	·	-1.4	-7.4
O=C(c1ccc(=O)[nH]c1)N(c1ccccc1)C(CCc1ccccc1)c1nc2ccccc2[nH]1 (stereo unspecified)	·	·	·	·	·	-7.1	·	·
COC(=O)c1ccc(N2NC(=O)/C(=C/c3cc(OC)c(O)c(OC)c3)C2=O)cc1	4.1	?	-1.6	?	61.3*	-147.1	17.0	12.9
Cc1cc(/C=N/NC(=O)CC#N)c(C)n1-c1ccc([N+](=O)[O-])cc1	-4.9	1.7	4.8	-4.0	-3.8	8.6	·	·
O=C(COc1ccccc1)Nc1nnc(-c2ccc(F)cc2)o1	-16.6	2.4	-22.6	0.2	60.4*	0.3	-20.2	-14.8
CCN(CCO)c1nc(SC)nc2c1sc1nc(-c3ccco3)c3c(c12)CCC3	-23.4	85.0*	80.2*	72.9*	36.5*	21.1	81.4*	26.6
O=C(O)c1cccc(-n2c(/C=C/c3ccccc3)nc3ccccc3c2=O)c1	-25.3	-12.1	-1.8	6.1	52.6*	5.0	53.3*	-22.9	DNA FID DR=>79.4
O=C(Nc1ccc2c(c1)nc1n2CCOC1)c1ccco1	1.8	-5.3	-3.5	-5.5	1.4	12.2	·	·
COC(=O)C[C@@H]1C[C@@H]2c3cc(NC(=O)Cc4ccncc4)ccc3O[C@@H]2[C@@H](CO)O1	·	·	·	·	·	-2.1	·	·
Cc1ccc(-c2cc(C(=O)O)c3cc(Br)ccc3n2)o1	-17.6	18.3	8.5	9.8	38.4*	30.1	79.0*	8.1
N#CC1=C(N)SC(N)=C(C#N)C1CCC1CCCCC1	-5.2	121.5	13.3	115.5*	52.8*	·	5.0	23.6
Oc1c(/C=C/C=C/C=Nc2ccccc2)sc(=S)n1Cc1ccccc1	-10.6	22.5	50.4*	14.0	44.4*	-96.6	64.6*	32.9	DNA FID DR=i
COc1ncnc2c1ncn2CCCNCc1ccc(C)o1	·	·	·	·	·	4.3	·	·
CCOC(=O)c1sc(NC(=S)NC(=O)c2ccc(OC)cc2)nc1C	-1.0	-6.2	1.9	-7.9	1.5	14.9	·	·
COCCNc1nc(NCCOc2ccccc2)c2sc(-c3ccccc3)cc2n1	·	·	·	·	·	7.8	·	·
COc1cc(/C=C2\SC(=S)NC2=O)ccc1OS(=O)(=O)c1ccccc1	-0.5	12.7	21.2	7.4	15.9	·	·	·
SMILES	DNA FID counter-1	eIF4H inh	core dimer inh	PABP polyA inh	HCV NS3 hel inh	PABP1 MLLE inh	NS3 hel confirm	DNA FID counter-2	others
COC(=O)[C@H]1C[C@H](OC(=O)Nc2cccs2)[C@@]2(O)CN(S(=O)(=O)c3ccc(C)cc3)CC2[C@H]1C(=O)OC (stereo partly specified)	·	·	·	·	·	15.2	·	·
CCCOc1ccc(C2C(C(=O)c3ccc(C)o3)=C(O)C(=O)N2Cc2cccnc2)cc1 (stereo unspecified)	-33.6	-5.8	5.3	19.4	7.3	·	·	·
O=C(O)C1Nc2c(O)cc(Cl)c([N+](=O)[O-])c2C2C=CCC12 (stereo unspecified)	3.5	?	-3.5	5.4*	70.0*	18.6	78.7*	21.6
CCOC(=O)N1CCC(NC(=O)c2ccc3c(c2)N=C(C)c2c(C)ccc(C)c2S3)CC1	-54.6	-6.6	0.8	2.2	-39.1	4.7	·	·
C=CCSC1=N/C(=C\C=C\c2ccco2)C(=O)S1	-11.3	96.0*	64.7*	75.9*	41.7*	2.5	50.4*	19.4	DNA FID DR=>79.4
Cc1ccc(-n2ncc(C#N)c2/N=C/N2CCCCCC2)cc1	-8.5	-2.5	8.4	0.6	101.4*	-5.4	0.7	-37.5
COc1ccc(OCC(=O)N/N=C/C(C)=C/c2ccco2)c(Br)c1	-32.5	-2.2	3.2	9.2	44.7*	-20.0	5.2	-6.2
Cc1nc(NCCc2ccccc2)sc1C(=O)N(C)C	-14.5	-17.2	-4.7	5.2	-0.2	-11.4	·	·
Cc1ncc(C(O)c2ccccc2)n1Cc1ccccc1 (stereo unspecified)	·	·	·	·	·	-0.4	·	·
CCOC(=O)c1ccc2c(c1)nc(-c1ccccn1)n2CC	-18.2	-1.9	-6.3	5.3	36.5*	1.6	0.9	-17.4
Cc1nc(-c2ccc(-n3nncc3-c3ccco3)cc2)cs1	-39.4	6.9	5.0	-6.0	56.2*	-18.1	-16.6	-21.5
CCCC1(c2ccsc2)NC(=O)NC1=O (stereo unspecified)	·	·	·	·	·	-14.1	·	·
COc1cc2c(cc1OC)C(c1ccc3c(c1)Cc1ccccc1-3)OC(=O)C2 (stereo unspecified)	·	·	·	·	·	5.0	·	·
